# Experimental data from different studies.
# Compare with care: the assays were run in different laboratories.
# NT5E: 5'-nucleotidase (NT5E, Homo sapiens, UniProt P21589)
SMILES,target,observed,mode,method,concentration,measurement,result
N#Cc1c(C(F)(F)F)cc(-c2ccccc2)nc1SCC(=O)Nc1cccnc1,NT5E,enzyme activity,inhibitor,,10 µM,inhibition,40%
C1=C/COCc2cc(ccc2OCCN2CCCC2)Nc2nccc(n2)-c2cccc(c2)COC/1,"Cyclin-dependent kinase 13 (CDK13, Homo sapiens, UniProt Q14004)",cell-free assay,,,0.1 µM,remaining signal,60%
O=C(NS(=O)(=O)c1ccc(C(F)(F)F)cc1)c1cc2ccccc2n1Cc1ccc(Br)c2ccccc12,"Xanthine dehydrogenase/oxidase (XDH, Bos taurus, UniProt P80457)",enzyme activity,inhibitor,absorbance,10 µM,inhibition,17.2%
CC(=O)ON=C1C=CC(=C(C#N)c2ccccc2)C=C1,"Dual specificity tyrosine-phosphorylation-regulated kinase 1A (Dyrk1a, Rattus norvegicus, UniProt Q63470)",enzyme activity,inhibitor,ADP detection,2 µM,activity vs control,87%
NC/C(=C\F)COc1cccc(Cn2c(=S)[nH]c(=O)c3[nH]cnc32)c1,"Lactoperoxidase (LPO, Bos taurus, UniProt P80025)",enzyme activity,inhibitor,,2.5 µM,remaining activity,81.1%
COc1ccc2oc(-c3ccc4nc(N)oc4c3)c/c(=N\c3ccccc3NC(=O)CCN)c2c1,"Platelet-derived growth factor receptor alpha (PDGFRA, Homo sapiens, UniProt P16234)",binding,,,1 µM,remaining binding,103%
Cc1cc(-c2ccccc2)c(C#N)c(SCC(=O)Nc2nccs2)n1,NT5E,enzyme activity,inhibitor,HPLC,10 µM,inhibition,91%
CCCCC(=O)Nc1ccc(-c2ccc3ncn(CCC)c(=O)c3c2)cn1,"Phosphatidylinositol 4-kinase beta (PI4KB, Homo sapiens, UniProt Q9UBF8)",binding,,competition with immobilised ligand,0.5 µM,remaining binding,53%
